Usually Ki stands for the equilibrium dissociation constant of an inhibitor or competing ligand from its target. One may read the inhibition as the percentage by which the read-out fell short of the control. Usually pA2 stands for the negative logarithm of the molar antagonist concentration that doubles the agonist concentration needed for the same response.

These results are taken from ChEMBL document CHEMBL2150980 (Eur J Med Chem, 2012).

For one assay, the target named is T1, Alpha-1A adrenergic receptor (Homo sapiens, UniProt P35348).
T1 sequence (P35348 whole entry): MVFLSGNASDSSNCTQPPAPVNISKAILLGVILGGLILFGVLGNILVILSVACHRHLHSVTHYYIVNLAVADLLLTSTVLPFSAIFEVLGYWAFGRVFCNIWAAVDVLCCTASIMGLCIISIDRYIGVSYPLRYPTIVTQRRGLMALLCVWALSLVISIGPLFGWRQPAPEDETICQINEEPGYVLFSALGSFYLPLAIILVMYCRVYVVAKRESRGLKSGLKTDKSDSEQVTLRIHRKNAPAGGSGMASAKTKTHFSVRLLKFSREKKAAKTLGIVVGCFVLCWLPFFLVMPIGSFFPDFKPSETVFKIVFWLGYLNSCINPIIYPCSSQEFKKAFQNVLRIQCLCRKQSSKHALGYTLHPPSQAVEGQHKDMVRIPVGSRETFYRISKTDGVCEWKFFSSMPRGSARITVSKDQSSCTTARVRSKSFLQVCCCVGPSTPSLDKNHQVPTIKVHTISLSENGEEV
Description: Displacement of [3H]prazosin from human cloned alpha1A adrenoceptor expressed in CHO cell membranes after 30 mins by liquid scintillation counter. An outline of the steps: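 Membranes incubated 30 min at 25 °C with 0.5 nM [3H]-prazosin ± compound (0.3–1000 nM) in 50 mM buffer, pH 7.7, containing pargyline and 0.1% ascorbic acid. Unlabelled prazosin defined nonspecific binding. GF/B filtration, scintillation counting.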
In general terms: Displacement assays read how much labelled ligand stays bound in the presence of the test substance.
In the case of `COc1cccc(OC)c1OCCNC[C@@H]1COc2cccc(O)c2O1`, the inhibitory constant (Ki) is 66.1 nM. This counts as double-digit nanomolar.
On the same count and under the same terms, the result for `COc1cccc(OC)c1OCCNC[C@@H]1COc2cccc(OC)c2O1` reads 16.6 nM; that for `COc1cccc(OC)c1OCCNC[C@@H]1COc2cccc(Cl)c2O1`, 5.62 nM; that for `COc1cccc(OC)c1OCCNC[C@@H]1COc2c(OC)cccc2O1`, 813 nM.
The same measure, in the same setting: the figure for `COc1cccc(OC)c1OCCNC[C@@H]1COc2cccc(F)c2O1` is 18.2 nM.

A further assay has as its target T2, Alpha-1A adrenergic receptor (Cavia porcellus) (UniProt Q9WU25).
T2 sequence (whole entry): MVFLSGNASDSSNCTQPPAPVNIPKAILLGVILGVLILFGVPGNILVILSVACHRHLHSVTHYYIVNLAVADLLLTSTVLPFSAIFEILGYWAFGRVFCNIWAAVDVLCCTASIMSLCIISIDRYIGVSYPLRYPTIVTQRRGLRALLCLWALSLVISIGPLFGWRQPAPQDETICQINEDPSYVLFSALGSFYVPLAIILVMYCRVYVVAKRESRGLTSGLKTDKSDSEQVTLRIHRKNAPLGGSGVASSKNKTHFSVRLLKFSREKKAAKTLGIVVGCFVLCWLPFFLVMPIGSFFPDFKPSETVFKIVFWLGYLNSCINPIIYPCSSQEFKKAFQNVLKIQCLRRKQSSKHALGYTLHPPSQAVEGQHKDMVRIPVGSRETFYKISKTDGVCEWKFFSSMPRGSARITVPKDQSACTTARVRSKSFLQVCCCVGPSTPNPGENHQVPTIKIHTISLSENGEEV
Description: Inverse agonist activity at alpha1A adrenoceptor in guinea pig thoracic aorta assessed as inhibition of ca2+-induced IRT at 10 nM after 30 mins. The format is functional, tissue-based. The procedure, abridged: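 Tissue in Krebs equilibrated 1 h at 1 g, then given a single (−)-noradrenaline dose. Washed 1 h in Ca2+-free Krebs with 0.1 mM EDTA, with agonist reapplied until no contraction (internal Ca2+ stores depleted). Antagonist 10 nM for 30 min, then Ca2+ 1.8 mM added. Result is % decrease versus IRT without any agent; mean ± SE, 4–7 experiments.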
As to `COc1cccc(OC)c1OCCNC[C@H]1COc2ccccc2O1.Cl`, the inhibition worked out at 84%.

Another assay addresses T3, Adrenergic receptor alpha-2 (Rattus norvegicus, UniProt P22086+P19328+P22909).
T3 sequence (P22086 whole entry): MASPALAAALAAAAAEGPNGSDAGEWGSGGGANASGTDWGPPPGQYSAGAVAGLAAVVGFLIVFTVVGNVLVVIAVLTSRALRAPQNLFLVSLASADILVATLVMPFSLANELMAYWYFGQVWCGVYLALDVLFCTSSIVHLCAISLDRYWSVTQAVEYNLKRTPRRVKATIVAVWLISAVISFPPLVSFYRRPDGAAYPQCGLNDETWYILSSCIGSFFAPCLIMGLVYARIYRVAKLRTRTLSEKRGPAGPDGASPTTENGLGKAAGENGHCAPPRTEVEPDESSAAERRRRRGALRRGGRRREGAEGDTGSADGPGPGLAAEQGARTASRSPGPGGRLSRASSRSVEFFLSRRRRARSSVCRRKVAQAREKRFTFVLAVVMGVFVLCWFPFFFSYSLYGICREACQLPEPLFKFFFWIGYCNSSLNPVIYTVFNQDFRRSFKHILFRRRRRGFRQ
T3 sequence (P19328 whole entry): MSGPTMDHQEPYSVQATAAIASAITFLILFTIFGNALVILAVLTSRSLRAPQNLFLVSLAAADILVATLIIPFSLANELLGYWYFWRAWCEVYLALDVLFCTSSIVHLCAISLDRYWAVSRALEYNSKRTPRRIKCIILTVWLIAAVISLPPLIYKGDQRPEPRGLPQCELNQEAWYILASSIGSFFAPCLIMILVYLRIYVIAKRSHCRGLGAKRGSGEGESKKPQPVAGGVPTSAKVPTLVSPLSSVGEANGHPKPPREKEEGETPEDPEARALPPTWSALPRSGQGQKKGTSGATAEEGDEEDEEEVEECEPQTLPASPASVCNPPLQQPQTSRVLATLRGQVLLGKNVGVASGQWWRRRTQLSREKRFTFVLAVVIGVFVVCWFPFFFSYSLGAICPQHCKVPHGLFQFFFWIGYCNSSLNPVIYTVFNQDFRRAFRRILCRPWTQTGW
T3 sequence (P22909 whole entry): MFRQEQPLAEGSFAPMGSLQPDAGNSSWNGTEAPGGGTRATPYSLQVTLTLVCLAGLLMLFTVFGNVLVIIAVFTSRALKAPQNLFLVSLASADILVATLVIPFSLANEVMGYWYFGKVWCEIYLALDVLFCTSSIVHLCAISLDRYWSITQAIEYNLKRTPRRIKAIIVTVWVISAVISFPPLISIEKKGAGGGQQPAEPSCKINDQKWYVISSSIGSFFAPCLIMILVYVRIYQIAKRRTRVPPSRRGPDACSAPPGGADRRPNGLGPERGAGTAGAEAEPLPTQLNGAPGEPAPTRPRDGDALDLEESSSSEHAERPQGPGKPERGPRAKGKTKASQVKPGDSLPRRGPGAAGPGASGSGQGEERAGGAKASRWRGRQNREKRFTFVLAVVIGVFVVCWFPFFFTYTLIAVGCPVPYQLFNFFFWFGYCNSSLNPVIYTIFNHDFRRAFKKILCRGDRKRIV
Description: Antagonist activity at alpha2 adrenoceptor in Sprague-Dawley rat prostatic vas deferens assessed as suppression of clonidine-mediated inhibition of twitch response after 30 mins. The format is functional, tissue-based. The procedure, abridged:
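Prostatic vas deferens segments (1.5–2 cm) in Krebs at 37 °C, field-stimulated at 0.1 Hz with 3 ms square pulses, 20–40 V. Equilibrated 1 h at 0.35 g resting tension.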
Take `COc1cccc(OC)c1OCCNC[C@H]1COc2ccccc2O1.Cl`: the pA2 was 6.92.

Another assay concerns the target T4, Alpha-1D adrenergic receptor (Homo sapiens, UniProt P25100).
T4 sequence (P25100 whole entry): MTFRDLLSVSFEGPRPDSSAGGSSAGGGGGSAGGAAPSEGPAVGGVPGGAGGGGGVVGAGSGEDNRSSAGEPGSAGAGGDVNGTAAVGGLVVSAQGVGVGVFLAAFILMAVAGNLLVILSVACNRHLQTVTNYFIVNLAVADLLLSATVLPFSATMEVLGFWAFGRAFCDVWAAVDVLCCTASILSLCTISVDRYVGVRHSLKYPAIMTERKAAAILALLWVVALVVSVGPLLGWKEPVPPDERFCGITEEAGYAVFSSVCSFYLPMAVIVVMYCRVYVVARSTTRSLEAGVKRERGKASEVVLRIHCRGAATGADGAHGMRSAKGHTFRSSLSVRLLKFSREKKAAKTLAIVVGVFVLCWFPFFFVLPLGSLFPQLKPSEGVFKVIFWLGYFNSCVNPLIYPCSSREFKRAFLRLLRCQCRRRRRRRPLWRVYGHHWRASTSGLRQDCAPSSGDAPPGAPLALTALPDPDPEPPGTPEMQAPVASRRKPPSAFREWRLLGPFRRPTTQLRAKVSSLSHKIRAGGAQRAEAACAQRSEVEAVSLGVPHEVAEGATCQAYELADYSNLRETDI
Description: Displacement of [3H]prazosin from human cloned alpha1D adrenoceptor expressed in CHO cell membranes after 30 mins by liquid scintillation counter.
With `COc1cccc(OC)c1OCCNC[C@@H]1COc2cccc(O)c2O1`, the affinity corresponds to a Ki of 324 nM.
`COc1cccc(OC)c1OCCNC[C@@H]1COc2cccc(OC)c2O1` showed a Ki of 16.6 nM.
Still for that read-out and setting: the figure for `COc1cccc(OC)c1OCCNC[C@@H]1COc2cccc(Cl)c2O1` is 3.98 nM; for `COc1cccc(OC)c1OCCNC[C@@H]1COc2c(OC)cccc2O1` it is 263 nM; for `COc1cccc(OC)c1OCCNC[C@@H]1COc2cccc(F)c2O1` it is 7.41 nM.

The target of another assay is T5, Alpha-1B adrenergic receptor (Homo sapiens, UniProt P35368).
T5 sequence (P35368 whole entry): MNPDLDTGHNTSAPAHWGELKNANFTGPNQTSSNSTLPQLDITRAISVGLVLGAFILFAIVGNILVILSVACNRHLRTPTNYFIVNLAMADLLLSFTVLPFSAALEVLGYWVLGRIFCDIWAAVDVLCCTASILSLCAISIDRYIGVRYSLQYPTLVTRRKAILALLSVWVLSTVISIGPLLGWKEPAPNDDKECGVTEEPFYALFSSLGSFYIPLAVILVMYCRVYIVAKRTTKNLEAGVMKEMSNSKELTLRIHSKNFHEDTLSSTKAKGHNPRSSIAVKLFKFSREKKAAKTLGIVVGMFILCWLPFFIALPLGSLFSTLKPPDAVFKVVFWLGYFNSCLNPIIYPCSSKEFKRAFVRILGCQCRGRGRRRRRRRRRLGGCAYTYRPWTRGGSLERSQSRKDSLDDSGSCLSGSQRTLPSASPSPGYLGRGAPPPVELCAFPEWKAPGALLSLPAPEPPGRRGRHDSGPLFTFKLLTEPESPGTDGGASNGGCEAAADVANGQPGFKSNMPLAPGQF
Description: Displacement of [3H]prazosin from human cloned alpha1B adrenoceptor expressed in CHO cell membranes after 30 mins by liquid scintillation counter.
`COc1cccc(OC)c1OCCNC[C@@H]1COc2cccc(O)c2O1` gave an inhibition constant Ki of 398 nM. This counts as sub-micromolar.
The same measure, in the same setting: the figure for `COc1cccc(OC)c1OCCNC[C@@H]1COc2cccc(OC)c2O1` is 79.4 nM; for `COc1cccc(OC)c1OCCNC[C@@H]1COc2cccc(Cl)c2O1` it is 33.9 nM.
Still for that read-out and setting: the figure for `COc1cccc(OC)c1OCCNC[C@@H]1COc2c(OC)cccc2O1` is 646 nM; for `COc1cccc(OC)c1OCCNC[C@@H]1COc2cccc(F)c2O1` it is 102 nM.

Another assay has as its target T6, 5-hydroxytryptamine receptor 1A (Rattus norvegicus, UniProt P19327).
T6 sequence (P19327 whole entry): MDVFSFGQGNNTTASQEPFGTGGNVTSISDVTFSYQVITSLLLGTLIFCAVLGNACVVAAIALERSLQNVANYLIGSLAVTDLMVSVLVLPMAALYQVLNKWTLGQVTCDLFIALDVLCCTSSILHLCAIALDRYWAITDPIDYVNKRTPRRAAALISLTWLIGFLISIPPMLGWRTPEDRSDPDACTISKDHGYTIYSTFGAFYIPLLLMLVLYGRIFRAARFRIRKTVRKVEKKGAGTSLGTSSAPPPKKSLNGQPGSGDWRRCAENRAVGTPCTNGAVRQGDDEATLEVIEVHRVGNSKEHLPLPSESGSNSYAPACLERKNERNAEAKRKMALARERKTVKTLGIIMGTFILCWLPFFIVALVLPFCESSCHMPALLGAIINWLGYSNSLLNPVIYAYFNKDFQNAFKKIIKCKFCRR
Description: Displacement of [3H]-8-OH-DPAT from 5-HT1A receptor in rat hippocampal membranes after 30 mins by liquid scintillation counting. The class given is cell membranes, Hippocampus, Membrane. The procedure, abridged:
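Crude rat hippocampal membranes in Tris-HCl 50 mM, pH 7.7, with pargyline and 4 mM CaCl2. […] Stopped by GF/B filtration, then scintillation counting. Ki from IC50 via Cheng–Prusoff; ≥3 experiments in triplicate.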
In the case of `COc1cccc(OC)c1OCCNC[C@@H]1COc2cccc(O)c2O1`, the inhibition constant Ki was 17.4 nM.
On the same count and under the same terms, the result for `COc1cccc(OC)c1OCCNC[C@@H]1COc2cccc(OC)c2O1` reads 12.9 nM; that for `COc1cccc(OC)c1OCCNC[C@@H]1COc2cccc(Cl)c2O1`, 17.4 nM; that for `COc1cccc(OC)c1OCCNC[C@@H]1COc2c(OC)cccc2O1`, 123 nM.
Still for that read-out and setting: the result for `COc1cccc(OC)c1OCCNC[C@@H]1COc2cccc(F)c2O1` reads 31.6 nM.
